# According to ChEMBL document CHEMBL4316599, “Synthesis, in vitro and in vivo biological evaluation of substituted 3-(5-imidazo[2,1-b]thiazolylmethylene)-2-indolinones as new potent anticancer agents” (Eur J Med Chem, 2019):
# Active and inactive are the calls of the source. No cut-off for these calls is given here.
# Tests used:
# [1] = system: HT-29; experiment: Cell cycle arrest in human HT-29 cells assessed as accumulation of cells at G2/M phase at 50 nM after 24 hrs by propidium iodide staining-based flow cytometric analysis relative to control; type: functional
# How it was run: (§1)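 Cells exposed to a range of concentrations for 24 h (HeLa at 5×10^5 cells), then fixed in ice-cold 70% ethanol. Lysis buffer with RNase A and 0.1% Triton X-100 was applied before PI staining. DNA content was read by flow cytometry and G1/S/G2/M fractions taken from DNA histograms. Mean ± SEM of two independent experiments.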
# [2] = system: Melanoma cell line; experiment: Cytotoxicity against human melanoma cells after 48 hrs by SRB assay; type: functional
# How it was run: (§2)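 NCI-60 screen: single-dose pass at 10^-5 M, then a five-concentration assay from 10^-9 to 10^-4 M (highest 100 μM). Exposure was 48 h under standard NCI protocols. GI50, TGI and LC50 were derived per cell line and averaged by subpanel. Repeated tests are the mean of two experiments.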
# [3] = system: HeLa; experiment: Cell cycle arrest in human HeLa cells assessed as accumulation of cells at G2/M phase after 24 hrs by propidium iodide staining-based flow cytometric analysis; type: functional; how it was run: as §1
# [4] = system: K562; experiment: Cell cycle arrest in human K562 cells assessed as mitotic index at IC50 by Giemsa staining-based assay (reference value: 3%); type: functional
# [5] = system: HeLa; experiment: Cell cycle arrest in human HeLa cells assessed as accumulation of cells at G2/M phase at 50 nM after 24 hrs by propidium iodide staining-based flow cytometric analysis relative to control; type: functional; how it was run: as §1
# [6] = system: A549; experiment: Cell cycle arrest in human A549 cells assessed as reduction in accumulation of cells at G1 phase up to 600 nM after 24 hrs by propidium iodide staining-based flow cytometric analysis; type: functional; how it was run: as §1
# [7] = Toxicity in C57BL/6 mouse implanted with mouse E0771 cells assessed as effect on body weight at 7.5 to 15 mg/kg, ip dosed every day for 20 days; type: organism-based; conditions: in vivo, 480 h, in the assay text read “every other day” for “every day”
# How it was run: (§3)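 C57BL/6 mice, six weeks old, received 2.5×10^5 BL6-B16 or E0771 cells s.c. in the dorsolateral flank in PBS. Dosing began once tumours reached about 100 mm³: 7.5 or 15 mg/kg i.p. every other day in 50 μL DMSO. Vehicle and CA-4P 30 mg/kg served as controls. Body weight was monitored, with 5 animals per group.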
# [8] = system: HeLa; experiment: Induction of apoptosis in human HeLa cells assessed as increase in caspase-3 activity at 50 to 250 nM after 24 hrs by Western blot analysis; type: functional, cell-based
# How it was run: (§4)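 HeLa cells treated 24 h, washed in ice-cold PBS and lysed on ice 30 min. Lysates were spun at 15000 x g, 4 °C. 10 µg protein run on SDS-PAGE and blotted to PVDF. Blots were blocked in 5% BSA overnight at 4 °C and probed 2 h at room temperature. Detection by HRP-secondary and ECL, with bands normalized to β-actin as fold of untreated. Three independent experiments, one-way ANOVA/Dunnett.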
# [9] = system: A549; experiment: Cell cycle arrest in human A549 cells assessed as accumulation of cells at G2/M phase at 50 nM after 24 hrs by propidium iodide staining-based flow cytometric analysis relative to control; type: functional; how it was run: as §1
# [10] = system: Leukemia cell; experiment: Cytotoxicity against human leukemia cells after 48 hrs by SRB assay; type: functional; how it was run: as §2
# [11] = system: HT-29; experiment: Cell cycle arrest in human HT-29 cells assessed as reduction in accumulation of cells at S phase up to 1000 nM after 24 hrs by propidium iodide staining-based flow cytometric analysis; type: functional; how it was run: as §1
# [12] = system: E0771; experiment: Antitumor activity mouse E0771 cells implanted in C57BL/6 mouse assessed tumor growth inhibition at 7.5 mg/kg, ip dosed every other day for 20 days relative to control; type: functional; conditions: 480 h, read-out: TGI
# How it was run: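 Syngeneic allograft: C57BL/6 mice, six weeks old, given 2.5×10^5 BL6-B16 or E0771 cells subcutaneously in the dorsolateral flank in PBS. Dosing began at about 100 mm³. Test compound or reference was given intraperitoneally every other day in 50 μL DMSO, with DMSO vehicle controls. Tumor volume was compared with the vehicle group, 5 animals per group, mean ± SEM, by 2-way ANOVA with Bonferroni correction.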
# [13] = target: Tubulin (Bos taurus) (UniProt Q6B856+Q862L2+Q862F3); experiment: Inhibition of [3H]colchicine binding to bovine brain tubulin at 5 uM after 20 mins relative to control
# How it was run: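 Reaction mixtures held 1 μM tubulin, 5 μM [³H]colchicine and test compound at 5 or 50 μM. Read-out was percent inhibition of colchicine binding.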
# [14] = system: HeLa; experiment: Induction of apoptosis in human HeLa cells assessed as decrease in Bcl-2 levels at 50 to 250 nM after 24 hrs by Western blot analysis; type: functional, cell-based; how it was run: as §4
# [15] = system: HeLa; experiment: Cell cycle arrest in human HeLa cells assessed as increase in cyclin B1 expression at 50 nM after 24 hrs by Western blot analysis; type: functional, cell-based; how it was run: as §4
# [16] = system: HeLa; experiment: Induction of mitochondrial membrane depolarization in human HeLa cells at 250 to 500 nM after 6 to 48 hrs by JC-1 staining-based assay; type: functional, cell-based; conditions: TDE = time-dependent effect
# How it was run: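 HeLa cells treated at 250-500 nM for 6, 12, 24 or 48 h, then stained with JC-1. Percentage of cells with low mitochondrial membrane potential measured by flow cytometry. Mean ± SEM of three independent experiments.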
# [17] = system: E0771; experiment: Growth inhibition of mouse E0771 cells after 72 hrs by MTT assay; type: functional; conditions: E0771, 72 h
# How it was run: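 Murine BL6-B16 melanoma and EO771 breast tumor cells were exposed to compound for 72 h. GI50 is reported ± error.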
# [18] = system: K562; experiment: Cytotoxicity against human K562 cells after 48 hrs by SRB assay; type: functional, cell-based
# [19] = Toxicity in C57BL/6 mouse implanted with mouse B16-BL6 cells assessed as effect on body weight at 7.5 to 15 mg/kg, ip dosed every day for 18 days; type: organism-based; conditions: in vivo, 432 h, in the assay text read “every other day” for “every day”; how it was run: as §3
# [20] = Cytotoxicity against human PHA-stimulated PBL after 72 hrs by MTT assay; type: cell-based; conditions: PHA-stimulated peripheral blood lymphocytes (PBL)
# How it was run: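 Lymphocytes from healthy donors were isolated on a Lymphoprep gradient and held overnight in RPMI-1640 with 10% FBS. Non-adherent cells were set at 5×10^5 cells/mL, either resting or stimulated with 2.5 μg/mL PHA. Cells were exposed to a range of compound concentrations for 72 h and viability read by MTT. GI50 is the mean ± SEM of three separate experiments.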
# [21] = system: Breast carcinoma cell; experiment: Cytotoxicity against human breast cancer cells after 48 hrs by SRB assay; type: functional; how it was run: as §2
# [22] = system: K562; experiment: Cell cycle arrest in human K562 cells assessed as mitotic index at 10 times IC50 by Giemsa staining-based assay (reference value: 3%); type: functional
# [23] = system: A549; experiment: Cell cycle arrest in human A549 cells assessed as accumulation of cells at G2/M phase after 24 hrs by propidium iodide staining-based flow cytometric analysis; type: functional; how it was run: as §1
# [24] = system: A549; experiment: Cell cycle arrest in human A549 cells assessed as reduction in accumulation of cells at S phase up to 600 nM after 24 hrs by propidium iodide staining-based flow cytometric analysis; type: functional; how it was run: as §1
smiles,measurement,setting,value
O=C1Nc2c(ccc3ccccc23)C1=Cc1c(-c2ccncc2)nc2sccn12,Activity,[1],>80%
same,GI50,[2],7.16 µM
same,TGI,[2],72.9 µM
same,CC50,[2]; read-out: LC50 (the source's name),95.3 µM
same,Activity,[3],Dose-dependent effect
same,Activity,[4],12%
same,Activity,[5],>80%
same,Activity,[6],Active
same,Activity,[7],Non-Toxic
same,Activity,[8],Active
same,Activity,[9],>80%
same,GI50,[10],0.03 µM
same,TGI,[10],79.5 µM
same,Activity,[11],Active
same,inhibition in vivo at 7.5 mg/kg,[12],51.8%
same,inhibition,[13],25%
same,Activity,[14],Active
same,Activity,[15],Active
same,Activity,[16],Tde
same,GI50,[17],0.015 µM
same,Activity,[18],Dose-dependent effect
same,Activity,[19],Non-Toxic
same,GI50 at 72 h,[20],5.5 µM
same,GI50,[21],0.04 µM
same,LC50 (concentration killing 50% of cells),[21],99 µM
same,TGI,[21],71.3 µM
same,Activity,[22],58%
same,Activity,[23],Dose-dependent effect
same,Activity,[24],Active
